Test results reported in ChEMBL document CHEMBL3603811, “Design, chemical synthesis and biological evaluation of 3-spiromorpholinone/3-spirocarbamate androsterone derivatives as inhibitors of 17β-hydroxysteroid dehydrogenase type 3” (Bioorg Med Chem, 2015).

Key:
[1] = biological target: T1, 17-beta-hydroxysteroid dehydrogenase type 3 (Rattus norvegicus) (UniProt O54939); test: Inhibition of 17beta-HSD3 in rat testes microsomes using [14C]-4-androstene-3,17-dione as substrate measured based on 4% of initial enzyme transformation at 1 uM after 2 hrs; conditions: Testis
T1 sequence (whole entry): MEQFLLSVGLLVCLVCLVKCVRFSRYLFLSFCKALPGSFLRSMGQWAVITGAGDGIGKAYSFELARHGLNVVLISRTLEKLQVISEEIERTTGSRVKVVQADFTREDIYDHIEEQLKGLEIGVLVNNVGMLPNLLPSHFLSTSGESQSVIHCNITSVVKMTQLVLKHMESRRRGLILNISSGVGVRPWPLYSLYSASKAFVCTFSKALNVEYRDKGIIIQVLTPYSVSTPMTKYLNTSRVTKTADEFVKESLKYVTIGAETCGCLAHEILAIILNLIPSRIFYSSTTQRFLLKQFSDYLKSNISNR
Method in brief: (§1)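 Rat testis microsomes: homogenate in phosphate/sucrose/EDTA buffer pH 7.5 with protease inhibitors, spun 12,500g, then pellet from 100,000g, at 4 °C. Reaction 2 h at 37 °C in 50 mM sodium phosphate pH 7.4, 20% glycerol, 1 mM EDTA, with NADPH and [14C]-Δ4-dione (50 nM). Inhibitor in DMSO. [14C]-T and substrate identified against reference steroids and quantified. Percent transformation and percent inhibition calculated.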

[2] = biological target: T1, 17-beta-hydroxysteroid dehydrogenase type 3 (Rattus norvegicus); test: Inhibition of 17beta-HSD3 in rat testes microsomes using [14C]-4-androstene-3,17-dione as substrate measured based on 18% of initial enzyme transformation at 0.1 uM after 2 hrs; conditions: Testis; method in brief: as §1
[3] = biological target: T1, 17-beta-hydroxysteroid dehydrogenase type 3 (Rattus norvegicus); test: Inhibition of 17beta-HSD3 in rat testes microsomes using [14C]-4-androstene-3,17-dione as substrate measured based on 4% of initial enzyme transformation at 10 uM after 2 hrs; conditions: Testis; method in brief: as §1
LAPC4 [4] = test: Androgenic activity in human LAPC4 cells expressing androgen receptor assessed as induction of cell proliferation at 0.1 uM after 3 days by MTS assay relative to control; assay type: functional
Method in brief: (§2)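 LAPC-4 (AR+) cells in RPMI-1640 with 5% dextran-coated charcoal-treated FBS to remove hormones. Triplicate cultures of 10,000 cells preincubated 24 h at 37 °C, 5% CO2. Compounds from 10^-2 M DMSO stock, diluted in medium, added for 3 days (final DMSO 0.05%; vehicle controls). Growth read by MTS. Androgenicity = % proliferation minus basal set at 100%.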

LAPC4 [5] = test: Androgenic activity in human LAPC4 cells expressing androgen receptor assessed as induction of cell proliferation at 1 uM after 3 days by MTS assay relative to control; assay type: functional; method in brief: as §2
[6] = biological target: T1, 17-beta-hydroxysteroid dehydrogenase type 3 (Rattus norvegicus); test: Inhibition of 17beta-HSD3 in rat testes microsomes using [14C]-4-androstene-3,17-dione as substrate measured based on 18% of initial enzyme transformation at 1 uM after 2 hrs; conditions: Testis; method in brief: as §1
[7] = biological target: T1, 17-beta-hydroxysteroid dehydrogenase type 3 (Rattus norvegicus); test: Inhibition of 17beta-HSD3 in rat testes microsomes using [14C]-4-androstene-3,17-dione as substrate measured based on 18% of initial enzyme transformation at 0.01 uM after 2 hrs; conditions: Testis; method in brief: as §1

COC(=O)CN1C[C@]2(CC[C@@]3(C)[C@@H](CC[C@@H]4[C@@H]3CC[C@]3(C)C(=O)CC[C@@H]43)C2)OC1=O
inhibition [1]: 54.6%
inhibition [2]: 9%
inhibition [3]: 80.8%
Activity (LAPC4 [4]): 11%
Activity (LAPC4 [5]): 33.8%

C[C@]12CCC(=O)C[C@@H]1CC[C@@H]1[C@@H]2CC[C@]2(C)[C@@H](O)CC[C@@H]12 [STANOLONE]
Activity (LAPC4 [4]): 28.8%
Activity (LAPC4 [5]): 51.5%

C[C@]12CC[C@]3(CN[C@H](Cc4ccccc4)C(=O)O3)C[C@@H]1CC[C@@H]1[C@@H]2CC[C@]2(C)C(=O)CC[C@@H]12
inhibition [3]: 70.6%
Activity (LAPC4 [4]): 0%
Activity (LAPC4 [5]): 15.3%

C[C@]12CC[C@@]3(C[C@@H]1CC[C@@H]1[C@@H]2CC[C@]2(C)C(=O)CC[C@@H]12)CN(Cc1ccc2ccccc2c1)CC(=O)O3
inhibition [2]: 88.3%
inhibition [6]: 93.2%
inhibition [7]: 0%
Activity (LAPC4 [4]): 22.3%
Activity (LAPC4 [5]): 16.5%

CC(C)C[C@@H]1NC[C@]2(CC[C@@]3(C)[C@@H](CC[C@@H]4[C@@H]3CC[C@]3(C)C(=O)CC[C@@H]43)C2)OC1=O
inhibition [1]: 69.3%
inhibition [2]: 39.4%
inhibition [6]: 84.9%
inhibition [3]: 83.8%
Activity (LAPC4 [4]): 14.5%
Activity (LAPC4 [5]): 11.1%

C[C@]12CC[C@@]3(C[C@@H]1CC[C@@H]1[C@@H]2CC[C@]2(C)C(=O)CC[C@@H]12)CN(Cc1ccccc1)[C@H](Cc1ccccc1)C(=O)O3
inhibition [1]: 61.7%
Activity (LAPC4 [4]): 9.9%
Activity (LAPC4 [5]): 50.1%

C[C@]12CC[C@]3(CN[C@@H](Cc4ccccc4)C(=O)O3)C[C@@H]1CC[C@@H]1[C@@H]2CC[C@]2(C)C(=O)CC[C@@H]12
inhibition [1]: 75%
inhibition [3]: 88.2%
Activity (LAPC4 [4]): 3.9%
Activity (LAPC4 [5]): 36.5%

C[C@]12CC[C@@]3(C[C@@H]1CC[C@@H]1[C@@H]2CC[C@]2(C)C(=O)CC[C@@H]12)CN(Cc1cccc2ccccc12)CC(=O)O3
inhibition [2]: 79.1%
inhibition [6]: 94.5%
inhibition [7]: 12.8%
Activity (LAPC4 [4]): 3.8%
Activity (LAPC4 [5]): 9.3%

C[C@]12CC[C@@]3(C[C@@H]1CC[C@@H]1[C@@H]2CC[C@]2(C)C(=O)CC[C@@H]12)CN(CC(CN1CCOCC1)OC(=O)C1CCCCC1)C(=O)O3 (stereo not given in full)
inhibition [1]: 93.9%
inhibition [2]: 51.5%
inhibition [6]: 93.1%
inhibition [3]: 97.2%
Activity (LAPC4 [4]): 4.8%
Activity (LAPC4 [5]): 9.4%

C[C@]12CC[C@@]3(C[C@@H]1CC[C@@H]1[C@@H]2CC[C@]2(C)C(=O)CC[C@@H]12)CN(Cc1ccccc1)[C@@H](Cc1ccccc1)C(=O)O3
inhibition [1]: 81%
inhibition [3]: 83.6%
Activity (LAPC4 [4]): 6.1%
Activity (LAPC4 [5]): 53.7%

CC(C)C[C@H]1NC[C@]2(CC[C@@]3(C)[C@@H](CC[C@@H]4[C@@H]3CC[C@]3(C)C(=O)CC[C@@H]43)C2)OC1=O
inhibition [1]: 50.2%
inhibition [2]: 17.9%
inhibition [3]: 77.7%
Activity (LAPC4 [4]): 7.9%
Activity (LAPC4 [5]): 23.6%

COC(=O)[C@H](CC(C)C)N1C[C@]2(CC[C@@]3(C)[C@@H](CC[C@@H]4[C@@H]3CC[C@]3(C)C(=O)CC[C@@H]43)C2)OC1=O
inhibition [1]: 82.3%
inhibition [2]: 57.6%
inhibition [6]: 93.6%
inhibition [3]: 88.4%
Activity (LAPC4 [4]): 0%
Activity (LAPC4 [5]): 8.4%

C[C@]12CC[C@@]3(C[C@@H]1CC[C@@H]1[C@@H]2CC[C@]2(C)C(=O)CC[C@@H]12)CN(Cc1ccc(C(F)(F)F)cc1C(F)(F)F)CC(=O)O3
inhibition [2]: 64.1%
inhibition [6]: 89.6%
inhibition [7]: 18.3%
Activity (LAPC4 [4]): 0%
Activity (LAPC4 [5]): 27%

C#CCN1CC(=O)O[C@@]2(CC[C@@]3(C)[C@@H](CC[C@@H]4[C@@H]3CC[C@]3(C)C(=O)CC[C@@H]43)C2)C1
inhibition [2]: 34.1%
inhibition [6]: 80.7%
inhibition [7]: 0.1%
Activity (LAPC4 [4]): 20.1%
Activity (LAPC4 [5]): 25.5%

C[C@]12CC[C@@]3(C[C@@H]1CC[C@@H]1[C@@H]2CC[C@]2(C)C(=O)CC[C@@H]12)CN(Cc1ccc(-c2cccc(C(F)(F)F)c2)cc1)CC(=O)O3
inhibition [2]: 84.8%
inhibition [6]: 84.9%
inhibition [7]: 26.1%
Activity (LAPC4 [4]): 13.5%
Activity (LAPC4 [5]): 14.3%

C[C@]12CC[C@@]3(C[C@@H]1CC[C@@H]1[C@@H]2CC[C@]2(C)C(=O)CC[C@@H]12)CN(Cc1cccc(C(F)(F)F)c1)CC(=O)O3
inhibition [2]: 54.1%
inhibition [6]: 94.2%
inhibition [7]: 17.7%
Activity (LAPC4 [4]): 0%
Activity (LAPC4 [5]): 27%

CC(C)C[C@H]1C(=O)O[C@@]2(CC[C@@]3(C)[C@@H](CC[C@@H]4[C@@H]3CC[C@]3(C)C(=O)CC[C@@H]43)C2)CN1Cc1ccccc1
inhibition [1]: 77.3%
inhibition [2]: 62.9%
inhibition [6]: 93.1%
inhibition [3]: 87.1%
Activity (LAPC4 [4]): 8.4%
Activity (LAPC4 [5]): 44.2%

C[C@]12CC[C@@]3(C[C@@H]1CC[C@@H]1[C@@H]2CC[C@]2(C)C(=O)CC[C@@H]12)CN(Cc1ccc(I)cc1)CC(=O)O3
inhibition [2]: 79%
inhibition [6]: 95.3%
inhibition [7]: 12.2%
Activity (LAPC4 [4]): 0.9%
Activity (LAPC4 [5]): 15.9%

O=C1OC2(CCCCC2)CN(Cc2cn(Cc3ccccc3)nn2)[C@H]1Cc1ccccc1
inhibition [2]: 9.4%
inhibition [6]: 13.3%
inhibition [7]: 0%
Activity (LAPC4 [4]): 2.5%
Activity (LAPC4 [5]): 12.4%

C[C@]12CC[C@@]3(C[C@@H]1CC[C@@H]1[C@@H]2CC[C@]2(C)C(=O)CC[C@@H]12)CN(Cc1ccccc1C(F)(F)F)CC(=O)O3
inhibition [2]: 77.9%
inhibition [6]: 83%
inhibition [7]: 24.4%
Activity (LAPC4 [4]): 0.5%
Activity (LAPC4 [5]): 36.9%

COC(=O)[C@H](Cc1ccccc1)N1C[C@]2(CC[C@@]3(C)[C@@H](CC[C@@H]4[C@@H]3CC[C@]3(C)C(=O)CC[C@@H]43)C2)OC1=O
inhibition [1]: 72.1%
inhibition [2]: 48.3%
inhibition [3]: 87.7%
Activity (LAPC4 [4]): 0%
Activity (LAPC4 [5]): 0%

COC(=O)[C@@H](Cc1ccccc1)N1C[C@]2(CC[C@@]3(C)[C@@H](CC[C@@H]4[C@@H]3CC[C@]3(C)C(=O)CC[C@@H]43)C2)OC1=O
inhibition [1]: 74.3%
inhibition [2]: 56.1%
inhibition [3]: 80.8%
Activity (LAPC4 [4]): 0%
Activity (LAPC4 [5]): 29.2%

C#CCN1CC2(CCCCC2)OC(=O)[C@@H]1Cc1ccccc1
inhibition [2]: 0%
inhibition [6]: 0%
inhibition [7]: 0%
Activity (LAPC4 [4]): 11.1%
Activity (LAPC4 [5]): 0%

CC(C)C[C@@H]1C(=O)O[C@@]2(CC[C@@]3(C)[C@@H](CC[C@@H]4[C@@H]3CC[C@]3(C)C(=O)CC[C@@H]43)C2)CN1Cc1ccccc1
inhibition [1]: 56.5%
inhibition [2]: 45.9%
inhibition [3]: 82.3%
Activity (LAPC4 [4]): 6.2%
Activity (LAPC4 [5]): 47.7%

C=CCN1CC(=O)O[C@@]2(CC[C@@]3(C)[C@@H](CC[C@@H]4[C@@H]3CC[C@]3(C)C(=O)CC[C@@H]43)C2)C1
inhibition [2]: 48.6%
inhibition [6]: 89%
inhibition [7]: 8.4%
Activity (LAPC4 [4]): 31%
Activity (LAPC4 [5]): 11.3%

C[C@]12CC[C@]3(CNCC(=O)O3)C[C@@H]1CC[C@@H]1[C@@H]2CC[C@]2(C)C(=O)CC[C@@H]12
inhibition [1]: 44.7%
inhibition [2]: 0%
inhibition [3]: 82%
Activity (LAPC4 [4]): 9.7%
Activity (LAPC4 [5]): 32%

C[C@]12CC[C@@]3(C[C@@H]1CC[C@@H]1[C@@H]2CC[C@]2(C)C(=O)CC[C@@H]12)CN(Cc1cc(C(F)(F)F)cc(C(F)(F)F)c1)CC(=O)O3
inhibition [2]: 61.6%
inhibition [6]: 94.4%
inhibition [7]: 15.1%
Activity (LAPC4 [4]): 12%
Activity (LAPC4 [5]): 5.9%

C[C@]12CC[C@@]3(C[C@@H]1CC[C@@H]1[C@@H]2CC[C@]2(C)C(=O)CC[C@@H]12)CN(Cc1cn(Cc2ccccc2)nn1)CC(=O)O3
inhibition [2]: 42.2%
inhibition [6]: 85.3%
inhibition [7]: 5.1%
Activity (LAPC4 [4]): 10%
Activity (LAPC4 [5]): 17.7%
